Reference: ChEMBL document CHEMBL1671683, “Activity of linezolid in an in vitro pharmacokinetic-pharmacodynamic model using different dosages and Staphylococcus aureus and Enterococcus faecalis strains with and without a hypermutator phenotype” (Antimicrob Agents Chemother, 2010)

Key:
Enterococcus faecalis [1] = assay: Bactericidal activity against 12.5 hrs peripheral compartment culture samples of Enterococcus faecalis Ef1497 MutM3 in two-compartment pharmacokinetic/pharmacodynamic model assessed as effect on bacterial count at 200 mg, bid administered as 0.5 hr infusion; type: functional
Outline: (§1)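 An 18-h culture concentrated 50-fold was injected into the peripheral compartment 3 h pre-sampling (~10^8 CFU/ml E. faecalis, 10^9 S. aureus). Counts came from dilution plating (detection limit 2–3 log10 CFU/ml), expressed as Δlog CFU/ml from treatment start. Run in duplicate.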

Enterococcus faecalis [2] = assay: T>MIC in Enterococcus faecalis Ef1497 in two-compartment pharmacokinetic/pharmacodynamic model at 800 mg, bid administered as 0.5 hr infusion for 2 days; type: functional
Staphylococcus aureus = assay: Bactericidal activity against 2 hrs peripheral compartment culture samples of Staphylococcus aureus RN4220 MutS2 in two-compartment pharmacokinetic/pharmacodynamic model assessed as effect on bacterial count at 600 mg, bid administered as 0.5 hr infusion; type: functional; outline: as §1
[3] = Mean residence time in two-compartment pharmacokinetic/pharmacodynamic model at 800 mg, bid administered as 0.5 hrs infusion; type: ADME, organism-based; conditions: iv
[4] = tested on: Staphylococcus aureus subsp. aureus RN4220; assay: AUBC (0 to 24 hrs) in Staphylococcus aureus RN4220MutS2 in two-compartment pharmacokinetic/pharmacodynamic model at 600 mg, bid administered as 0.5 hr infusion for 2 days; type: functional
Outline: (§2)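 Hollow-fibre two-compartment model in cation-adjusted, protein-free MH broth at 37°C. Human total-plasma linezolid profile simulated as 0.5-h infusion every 12 h for 48 h. Concentrated 18-h culture injected into the peripheral compartment 3 h before first sample, giving about 10^8 (E. faecalis) or 10^9 (S. aureus) CFU/ml. Viable counts by dilution plating over 0–24 h. Area indices calculated versus growth control curve. Duplicate runs.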

[5] = Cmax in two-compartment pharmacokinetic/pharmacodynamic model at 200 mg, bid administered as 0.5 hr infusion over 24 hrs; type: ADME, organism-based; design: dose 200 mg; conditions: iv
Enterococcus faecalis [6] = assay: Bactericidal activity against 0.5 hrs peripheral compartment culture samples of Enterococcus faecalis ATCC 29212 in two-compartment pharmacokinetic/pharmacodynamic model assessed as effect on bacterial count at 600 mg, bid administered as 0.5 hr infusion; type: functional
Outline: (§3)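 Two-compartment hollow-fibre model in cation-adjusted, protein-free MH broth, 37°C. Linezolid given as simulated 0.5-h infusion twice daily. Inoculum grown 18 h, concentrated 50-fold and placed in the peripheral compartment 3 h before t0. Peripheral samples at set times counted by dilution plating. First 10-fold dilution not plated, limiting detection to 2–3 log10 CFU/ml. Δlog CFU/ml taken from t0 count. Duplicates.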

Enterococcus faecalis [7] = assay: Bactericidal activity against 12 hrs peripheral compartment culture samples of Enterococcus faecalis ATCC 29212 in two-compartment pharmacokinetic/pharmacodynamic model assessed as effect on bacterial count at 200 mg, bid administered as 0.5 hr infusion; type: functional; outline: as §3
Enterococcus faecalis [8] = assay: Bactericidal activity against 1 hr peripheral compartment culture samples of Enterococcus faecalis Ef1497 in two-compartment pharmacokinetic/pharmacodynamic model assessed as effect on bacterial count at 600 mg, bid administered as 0.5 hr infusion; type: functional; outline: as §3
Enterococcus faecalis [9] = assay: Bactericidal activity against 14 hrs peripheral compartment culture samples of Enterococcus faecalis Ef1497 in two-compartment pharmacokinetic/pharmacodynamic model assessed as effect on bacterial count at 800 mg, bid administered as 0.5 hr infusion; type: functional; outline: as §1
Enterococcus faecalis [10] = assay: AUBC (0 to 24 hrs) in Enterococcus faecalis Ef1497 in two-compartment pharmacokinetic/pharmacodynamic model at 800 mg, bid administered as 0.5 hr infusion for 2 days; type: functional; outline: as §2
[11] = AUC in two-compartment pharmacokinetic/pharmacodynamic model at 600 mg, bid administered as 0.5 hrs infusion; type: ADME; conditions: iv
in vivo = conditions: iv, 800 mg
[12] = Tmax in two-compartment pharmacokinetic/pharmacodynamic model at 600 mg, bid administered as 0.5 hrs infusion; type: ADME, organism-based; conditions: iv
Outline: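 Two-compartment in vitro hollow-fibre model in cation-adjusted, protein-free Mueller-Hinton broth at 37°C. Human total-plasma linezolid profile simulated as 0.5-h infusion every 12 h for 48 h, computer-controlled syringe pump into central compartment. […] Peripheral samples assayed by validated HPLC-UV (quantification limit 0.39 μg/ml). Tmax read directly from concentration-time profiles. Run in duplicate.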

[13] = Total clearance in two-compartment pharmacokinetic/pharmacodynamic model at 800 mg, bid administered as 0.5 hr infusion over 24 hrs; type: ADME, organism-based; conditions: in vivo, iv

CC(=O)NC[C@H]1CN(c2ccc(N3CCOCC3)c(F)c2)C(=O)O1 [LINEZOLID]
log10CFU/ml (Enterococcus faecalis [1]): 0.23 | fT>MIC (Enterococcus faecalis [2]): 80.9% | log10CFU/ml (Staphylococcus aureus): 0.02 | MRT [3]: 6.55 h | AUBC [4]: 228.8 log10CFU/ml.hr | Cmax [5]: 4790 ng/mL | log10CFU/ml (Enterococcus faecalis [6]): 0.04 | log10CFU/ml (Enterococcus faecalis [7]): 0.14 | log10CFU/ml (Enterococcus faecalis [8]): -0.05 | log10CFU/ml (Enterococcus faecalis [9]): -0.05 | AUBC (Enterococcus faecalis [10]): 210.5 log10CFU/ml.hr | AUC at 0.5 h [11]: 43000 ng·h/mL | half-life (in vivo): 5.2 h | Tmax [12]: 0.5 h | clearance [13]: 228 mL/min
